The record followed here is ChEMBL document CHEMBL1130061, “Discovery and biological activity of orally active peptidyl trifluoromethyl ketone inhibitors of human neutrophil elastase” (J Med Chem, 1997).

Numbered stars: 1 amine (or outer) side, 2 acyl side, 3 side chain; on linkers, the order of the positions; unused ones are H or OH. Peptide text beside a SMILES is read from it. * marks the point of attachment. CO = O=C([*:1])[*:2]; NHPh = c1ccc(N*)cc1; CF3 = FC(F)(F)*

One test deals with T1, Neutrophil elastase (Homo sapiens, UniProt P08246).
T1 sequence (P08246 whole entry): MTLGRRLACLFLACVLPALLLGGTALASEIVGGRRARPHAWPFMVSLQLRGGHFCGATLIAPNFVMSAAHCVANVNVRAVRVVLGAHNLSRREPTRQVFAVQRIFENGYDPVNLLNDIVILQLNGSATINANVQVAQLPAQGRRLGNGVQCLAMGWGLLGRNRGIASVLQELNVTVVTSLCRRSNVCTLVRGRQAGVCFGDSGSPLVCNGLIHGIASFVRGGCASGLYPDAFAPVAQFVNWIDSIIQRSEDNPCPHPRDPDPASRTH
As to the kind of experiment: Inhibitory activity against Human Neutrophil Elastase by HNE-catalyzed hydrolysis of MeO-Suc-Ala-Ala-Pro-Val-pNa.

For test [1], the system named is Mesocricetus auratus. The test is described as follows: Oral administration at a dose of 37.5 mg/kg 30 min prior to HNE (100 mg/hamster) and reduction in the number of white blood cells was reported.
For test [2], the species on record is Mesocricetus auratus. The test is described as follows: Reduction in wet lung weight relative to the body weight in hamsters.
Test [3] concerns Cricetinae gen. sp. As to the kind of experiment: Inhibition at the oral dose of 25 mg/kg 30 min prior to […] dose of 10 microg of HNE in hamster. Format: functional, Cricetulus griseus.
For test [4], the system named is Cricetinae gen. sp. As to the kind of experiment: Inhibition at the oral dose of 10 mg/kg 30 min prior to […] dose of 50 microg of HNE in hamster. Format: functional, Cricetulus griseus. In short, it runs like this: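 Anesthetized hamsters received HNE (50 µg/hamster) intratracheally, with the compound given orally as a solution in 10% PEG/PBS 30 min beforehand. Lung hemorrhage was quantified 4 h later by spectrophotometric hemoglobin measurement in lung lavage. Percent inhibition is relative to HNE and saline controls: 100% equals saline, 0% equals HNE.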

Test [5] concerns Mesocricetus auratus. As to the kind of experiment: Oral administration at a dose of 37.5 mg/kg 30 min prior to HNE and reduction in the number of white blood cells was reported.

In general, Ki refers to a dissociation constant, usually derived from enzyme kinetics or from competition with a known ligand. `CC(C)[C@H](NC(=O)Oc1ccc(F)cc1)C(=O)N1CCC[C@H]1C(=O)N[C@H](C(=O)C(F)(F)F)C(C)C`: the Ki at Neutrophil elastase is 0.63 nM. For the same molecule, in the test on Mesocricetus auratus [1], the Reduction was -67%. This molecule also returned a Lw/Bw in the test listed under Mesocricetus auratus [2] of 63.
In turn, `CC(C)[C@H](NC(=O)c1c[nH]cn1)C(=O)N1CCC[C@H]1C(=O)N[C@H](C(=O)C(F)(F)F)C(C)C` came in with a Ki on Neutrophil elastase of 63 nM. Moreover, the Reduction with Mesocricetus auratus [1] was -267%. The Lw/Bw in the test listed under Mesocricetus auratus [2] is -42.
At Neutrophil elastase, `CC(C)[C@H](NC(=O)c1ccncc1)C(=O)N1CCC[C@H]1C(=O)N[C@H](C(=O)C(F)(F)F)C(C)C` displayed a Ki of 3.8 nM. Also, in the test on Mesocricetus auratus [1], the Reduction is -45%. This molecule also gave a Lw/Bw in the test filed under Mesocricetus auratus [2] of -15.
The matching figures for `CC(C)C(NC(=O)C1CCCN1C(=O)[C@@H](NC(=O)CCC(=O)NS(=O)(=O)c1cccc2ccccc12)C(C)C)C(=O)C(F)(F)F` (some centres undefined): 6.1 nM, -212% and -80.
In turn, `COc1ccc(S(=O)(=O)N[C@H](C(=O)N2CCCC2C(=O)NC(C(=O)C(F)(F)F)C(C)C)C(C)C)cc1` (some centres undefined) returned an inhibition constant (Ki) on Neutrophil elastase of 8 nM. Besides, in the test with Mesocricetus auratus [1], the Reduction is -42%. The molecule also showed a Lw/Bw in the test listed under Mesocricetus auratus [2] of 29.
The matching figures for `CC(C)C(NC(=O)C1CCCN1C(=O)[C@@H](NC(=O)c1cc(C(=O)O)cc(C(=O)O)c1)C(C)C)C(=O)C(F)(F)F` (some centres undefined): 43 nM, -105% and -45.
The inhibition in vivo is the percentage by which the read-out fell short of the control. `CC(C)[C@H](NC(=O)N1CCOCC1)C(=O)N1CCC[C@H]1C(=O)N[C@H](C(=O)C(F)(F)C(F)(F)F)C(C)C` displayed an inhibition in vivo at 25 mg/kg in the test with Cricetinae gen. sp. [3] of 69%. This molecule also returned a Ki on Neutrophil elastase of 170 nM.
For the molecule `CC(C)[C@H](NC(=O)Oc1ccccc1)C(=O)N1CCC[C@H]1C(=O)N[C@H](C(=O)C(F)(F)F)C(C)C`, at Neutrophil elastase, affinity was put at a Ki of 1.3 nM. For the same molecule, 10 mg/kg produced 91% inhibition in vivo in the test with Cricetinae gen. sp. [4]. Besides, the Reduction in the test with Mesocricetus auratus [5] came to 77%. The Lw/Bw in the test listed under Mesocricetus auratus [2] was determined as 62.
`CC(C)C(NC(=O)C1CCCN1C(=O)[C@H](C(C)C)N(CCCc1ccccc1)CCCc1ccccc1)C(=O)C(F)(F)F.Cl` (some centres undefined) gave a Ki on Neutrophil elastase of 1.7 nM. Besides, in the test with Mesocricetus auratus [1], the Reduction is -39%. In the test filed under Mesocricetus auratus [2], the Lw/Bw is -23.
In the case of `COc1ccc(C(=O)N[C@H](C(=O)N2CCC[C@H]2C(=O)N[C@H](C(=O)C(F)(F)F)C(C)C)C(C)C)cc1`, in the test on Cricetinae gen. sp. [4], testing at 10 mg/kg gave an inhibition in vivo of 84%. Also, the Reduction with Mesocricetus auratus [5] is 91%. Moreover, the Lw/Bw in the test listed under Mesocricetus auratus [2] worked out at 77.
For the molecule `CC(C)[C@H](NC(=O)c1ccc(C(=O)N2CCOCC2)cc1)C(=O)N1CCC[C@H]1C(=O)N[C@H](C(=O)C(F)(F)C(F)(F)F)C(C)C`, in the test with Cricetinae gen. sp. [3], 25 mg/kg produced 74% inhibition in vivo. The molecule further had a Ki at Neutrophil elastase of 25 nM.
As for `CC(C)C(NC(=O)C1CCCN1C(=O)[C@@H](NS(=O)(=O)c1ccc([N+](=O)[O-])cc1)C(C)C)C(=O)C(F)(F)F` (some centres undefined), the Ki at Neutrophil elastase was 5.2 nM. The Reduction in the test with Mesocricetus auratus [1] was -118%. The molecule also yielded a Lw/Bw in the test filed under Mesocricetus auratus [2] of -36.
On Neutrophil elastase, `CC(C)[C@H](NC(=O)c1ccccc1)C(=O)N1CCC[C@H]1C(=O)N[C@H](C(=O)C(F)(F)F)C(C)C` (HELM PEPTIDE1{[O=C(c1ccccc1)[*:2]].V.P.V.[FC(F)(F)[*:1]]}$$$$V2.0) yielded a Ki of 6.8 nM. Besides, in the test on Mesocricetus auratus [1], the Reduction was -7%. For the same molecule, in the test listed under Mesocricetus auratus [2], the Lw/Bw was 62.
The matching figures for `CC(=O)N[C@H](C(=O)N1CCC[C@H]1C(=O)N[C@H](C(=O)C(F)(F)F)C(C)C)C(C)C` (HELM PEPTIDE1{[ac].V.P.V.[FC(F)(F)[*:1]]}$$$$V2.0): 45 nM, -120% and 8.
For `CC(C)[C@H](NC(=O)Nc1ccccc1)C(=O)N1CCC[C@H]1C(=O)N[C@H](C(=O)C(F)(F)F)C(C)C` ({NHPh-CO}-Val-Pro-Val-CF3), in that order: 2.6 nM, -184% and -2.
